From ChEMBL document CHEMBL1212900, “Falcipain inhibitors: optimization studies of the 2-pyrimidinecarbonitrile lead series” (J Med Chem, 2010)

Assays:
[1] = Inhibition of Plasmodium falciparum falcipain-3 expressed in Escherichia coli
How it was run: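 Refolded recombinant enzyme from E. coli, 2 nM, in 100 mM sodium acetate pH 5.5 with 500 μM CHAPS and 10 mM DTT, DMSO up to 1%. H-D-Val-Leu-Arg-AFC at 150 μM final. Reaction started by enzyme addition; fluorescence monitored 1 h at room temperature. IC50 derived from percent activity plotted against inhibitor concentration.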

[2] = Inhibition of Plasmodium falciparum falcipain-2 expressed in Escherichia coli
How it was run: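 Recombinant E. coli-expressed, refolded enzyme at 0.25 nM in 100 mM sodium acetate pH 5.5, 500 μM CHAPS, 10 mM DTT, DMSO ≤1%. Substrate H-D-Val-Leu-Arg-AFC at 30 μM final. Inhibitor dilutions mixed with substrate, enzyme added last; fluorescence followed 1 h at room temperature. IC50 from percent activity versus concentration.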

SMILES | IC50 [1] | IC50 [2]
CC(C)CN(NC(=O)c1cnc2ccccc2c1)c1nc(C#N)ncc1Cl | 126 nM | 1 nM
Cc1ccc2[nH]c(C(=O)NN(CC(C)C)c3nc(C#N)ncc3Br)cc2c1 | 1530 nM | 33 nM
CC(C)CN(NC(=O)OC(C)(C)C)c1cncc(C#N)n1 | 1670 nM | 59 nM
CC(C)CN(NC(=O)OC(C)(C)C)c1nc(Cl)ncc1C#N |  | 4530 nM
COc1nc(C#N)nc(N(CC(C)C)NC(=O)OC(C)(C)C)n1 | 204 nM | 12 nM
CC(C)CN(NC(=O)OC(C)(C)C)c1nc(C#N)ncc1Br | 92 nM | 3 nM
CC(C)CN(NC(=O)OC(C)(C)C)c1nc(C#N)ncc1Cl | 144 nM | 9 nM
CC(C)CN(NC(=O)OC(C)(C)C)c1nc(C#N)ncc1[N+](=O)[O-] | 26 nM | 2 nM
Cc1cnc(C#N)nc1N(CC(C)C)NC(=O)OC(C)(C)C | 1150 nM | 40 nM
CC(C)CN(NC(=O)OC(C)(C)C)c1nc(C#N)ncc1C(F)(F)F | 66 nM | 3 nM
CC(C)CN(NC(=O)OC(C)(C)C)c1nc(C#N)ncc1NCc1ccccc1 | 2070 nM | 616 nM
CC(C)CN(NC(=O)OC(C)(C)C)c1nc(C#N)ncc1C#Cc1ccc(C(F)(F)F)cc1 | 5330 nM | 102 nM
CC(C)CN(NC(=O)c1ccc2nccnc2c1)c1nc(C#N)ncc1Br | 1440 nM | 66 nM
CC(C)CN(NC(=O)c1cc2ccccc2cn1)c1nc(C#N)ncc1Cl | 333 nM | 7 nM
CC(C)CN(NC(=O)OC(C)(C)C)c1nc(Cl)ncc1[N+](=O)[O-] | > 25000 nM | > 25000 nM
CC(C)(C)OC(=O)NN(CC1CC1)c1nc(C#N)ncc1Br | 413 nM | 7 nM
CC(C)(C)OC(=O)NN(CC1CCC1)c1nc(C#N)ncc1Br | 62 nM | 3 nM
CC(C)(C)OC(=O)NN(CC1CCCCC1)c1nc(C#N)ncc1Br | 146 nM | 24 nM
CC(C)CN(NC(=O)c1ccnc2ccccc12)c1nc(C#N)ncc1Cl | 44 nM | 1 nM
Cc1c(C(=O)NN(CC(C)C)c2nc(C#N)ncc2Br)oc2ccccc12 | 1430 nM | 223 nM
CC(C)(C)OC(=O)NN(CCC1CCCC1)c1nc(C#N)ncc1Br | 504 nM | 64 nM
CC(C)(C)OC(=O)NN(CCc1ccccc1)c1nc(C#N)ncc1Br | 557 nM | 93 nM
CC(C)CN(NC(=O)c1cc2ccccc2s1)c1nc(C#N)ncc1Br | 365 nM | 241 nM
Cc1ccc2sc(C(=O)NN(CC(C)C)c3nc(C#N)ncc3Br)cc2c1 | 748 nM | 6 nM
CC(C)CN(NC(=O)c1ccc2sccc2c1)c1nc(C#N)ncc1Br | 154 nM | 1 nM
CC(C)CN(NC(=O)c1cc2ccccc2[nH]1)c1nc(C#N)ncc1Br | 641 nM | 15 nM
CC(C)(C)OC(=O)NN(CC1CC=CCC1)c1nc(C#N)ncc1Br (configuration not stated) | 41 nM | 2 nM

SMILES | IC50 [1] | IC50 [2]
CC(C)(C)OC(=O)NN(c1nc(C#N)ncc1Br)C1CCC1 | 297 nM | 13 nM
CC(C)(C)OC(=O)NN(c1nc(C#N)ncc1Br)C1CCCCC1 | 8 nM | 1 nM
Cc1c(C(=O)NN(CC(C)C)c2nc(C#N)ncc2Br)n(C)c2ccccc12 | 311 nM | 4 nM
CC(C)CN(NC(=O)c1cccc2cc[nH]c12)c1nc(C#N)ncc1Br | 342 nM | 3 nM
CC(C)(C)OC(=O)NN(c1nc(C#N)ncc1Br)C1CCCC1(C)C (configuration not stated) | 447 nM | 34 nM
CC(C)(C)OC(=O)NN(c1nc(C#N)ncc1Br)C1CC=CC1 | 21 nM | 2 nM
CC(C)(C)OC(=O)NN(CC1CCCO1)c1nc(C#N)ncc1Br (configuration not stated) | 112 nM | 14 nM
Cc1nc2cc(C(=O)NN(CC(C)C)c3nc(C#N)ncc3Br)ccc2[nH]1 | 27 nM | 0.2 nM
Cc1c(C(=O)NN(CC(C)C)c2nc(C#N)ncc2Br)oc2cccnc12 | 73 nM | 2 nM
CC1OCCC1N(NC(=O)OC(C)(C)C)c1nc(C#N)ncc1Br (configuration not stated) | 98 nM | 7 nM
CC(C)(C)OC(=O)NN(CC1CCOCC1)c1nc(C#N)ncc1Br | 85 nM | 8 nM
CC(C)(C)OC(=O)NN(Cc1ccco1)c1nc(C#N)ncc1Br | 140 nM | 8 nM
CC(C)(C)OC(=O)NN(Cc1ccoc1)c1nc(C#N)ncc1Br | 183 nM | 60 nM
CC(C)(C)OC(=O)NN(c1nc(C#N)ncc1Br)C1CCOCC1 | 28 nM | 2 nM
CC(C)CN(NC(=O)c1cccc2c1-c1ccccc1C2=O)c1nc(C#N)ncc1Br | 67 nM | 2 nM
CC(C)CN(NC(=O)c1ccc(-c2ccccc2)cc1)c1nc(C#N)ncc1Br | 1460 nM | 28 nM
CC(C)(C)OC(=O)NN(c1nc(C#N)ncc1Br)C1CCN(C(=O)OCc2ccccc2)CC1 | 38 nM | 2 nM
CC(C)(C)OC(=O)NN(c1nc(C#N)ncc1Br)C1CCN(C(=O)OC(C)(C)C)CC1 | 135 nM | 26 nM
CC(C)N1CCC(N(NC(=O)OC(C)(C)C)c2nc(C#N)ncc2Br)CC1 | 5240 nM | 902 nM
CC(=O)N[C@H]1CC[C@H](N(NC(=O)OC(C)(C)C)c2nc(C#N)ncc2Br)CC1 | 67 nM | 7 nM
CC(C)CN(NC(=O)c1ccc(C(=O)c2ccccc2)cc1)c1nc(C#N)ncc1Br | 115 nM | 3 nM
CC(C)CN(NC(=O)c1ccc(Oc2ccccc2)cc1)c1nc(C#N)ncc1Br | 896 nM | 8 nM
CC(C)CN(NC(=O)c1cccc(Oc2ccccc2)c1)c1nc(C#N)ncc1Br | 116 nM | 4 nM
CC(C)CN(NC(=O)c1ccccc1Oc1ccccc1)c1nc(C#N)ncc1Br | 66 nM | 5 nM
CC(C)CN(NC(=O)c1cccc(-c2ccccc2)c1)c1nc(C#N)ncc1Br | 37 nM | 1 nM
CC(C)CN(NC(=O)c1ccc(Cc2ccccc2)cc1)c1nc(C#N)ncc1Cl | 962 nM | 18 nM

Other lines, results leading:

IC50 [1] | IC50 [2] | SMILES
> 10000 nM | 609 nM | CC(C)CN(NC(=O)OC(C)(C)C)c1cccc(C#N)n1
990 nM | 64 nM | CC(C)CN(NC(=O)OC(C)(C)C)c1ncc(C#N)c(Cl)n1
> 10000 nM | > 10000 nM | CC(C)CN(NC(=O)OC(C)(C)C)c1cc(C#N)ncn1
3570 nM | 196 nM | CC(C)CN(NC(=O)OC(C)(C)C)c1nccc(C#N)n1
870 nM | 60 nM | CC(C)CN(NC(=O)OC(C)(C)C)c1ccnc(C#N)n1
583 nM | 24 nM | CC(C)CN(NC(=O)OC(C)(C)C)c1nc(C#N)ncc1F
645 nM | 65 nM | CC(C)CN(NC(=O)c1ccc2ccccc2c1)c1nc(C#N)ncc1Br
2390 nM | 79 nM | COc1cnc(C#N)nc1N(CC(C)C)NC(=O)OC(C)(C)C
254 nM | 6 nM | CC(C)CN(NC(=O)c1ccc2ccccc2n1)c1nc(C#N)ncc1Cl
197 nM | 7 nM | CC(C)CN(NC(=O)c1nccc2ccccc12)c1nc(C#N)ncc1Cl
> 10000 nM | 8400 nM | COCc1cnc(C#N)nc1N(CC(C)C)NC(=O)OC(C)(C)C
10 nM | 1 nM | CC(C)(C)OC(=O)NN(CC1CCCC1)c1nc(C#N)ncc1Br
563 nM | 65 nM | CC(C)CN(NC(=O)c1cc2ccccc2o1)c1nc(C#N)ncc1Br
1240 nM | 183 nM | COc1ccc2oc(C(=O)NN(CC(C)C)c3nc(C#N)ncc3Br)cc2c1
399 nM | 46 nM | COc1cccc2cc(C(=O)NN(CC(C)C)c3nc(C#N)ncc3Br)oc12
121 nM | 25 nM | CC1(CN(NC(=O)OC(C)(C)C)c2nc(C#N)ncc2Br)CCCCC1

IC50 [1] | IC50 [2] | SMILES
860 nM | 257 nM | CC(C)(C)OC(=O)NN(CCC1CCCCC1)c1nc(C#N)ncc1Br
347 nM | 17 nM | CC(C)(C)OC(=O)NN(Cc1ccccc1)c1nc(C#N)ncc1Br
69 nM | 0.7 nM | CC(C)CN(NC(=O)c1ccc2occc2c1)c1nc(C#N)ncc1Br
35 nM | 2 nM | CC(C)(C)OC(=O)NN(CC1CC=CC1)c1nc(C#N)ncc1Br
311 nM | 12 nM | CC(C)(C)OC(=O)NN(CCC1C=CCC1)c1nc(C#N)ncc1Br (configuration not stated)
56 nM | 9 nM | CC(C)(C)OC(=O)NN(c1nc(C#N)ncc1Br)C1CCCC1
4650 nM | 103 nM | CC(C)CN(NC(=O)c1cc2cc(OCc3ccccc3)ccc2[nH]1)c1nc(C#N)ncc1Br
> 10000 nM | 604 nM | CC(C)CN(NC(=O)c1onc2ccccc12)c1nc(C#N)ncc1Br
53 nM | 3 nM | CC1CCC(N(NC(=O)OC(C)(C)C)c2nc(C#N)ncc2Br)C1 (configuration not stated)
112 nM | 2 nM | CC(C)CN(NC(=O)c1nc2ccccc2s1)c1nc(C#N)ncc1Cl
93 nM | 0.5 nM | CC(C)CN(NC(=O)c1ccc2[nH]cnc2c1)c1nc(C#N)ncc1Cl
40 nM | 0.2 nM | CC(C)CN(NC(=O)c1ccc2[nH]nnc2c1)c1nc(C#N)ncc1Br
329 nM | 4 nM | CC(C)CN(NC(=O)c1cccc2c1Cc1ccccc1-2)c1nc(C#N)ncc1Br
831 nM | 25 nM | CC(C)CN(NC(=O)c1cccc2c1C(=O)c1ccccc1-2)c1nc(C#N)ncc1Br
33 nM | < 0.5 nM | CC(=O)N1CCC(N(NC(=O)OC(C)(C)C)c2nc(C#N)ncc2Br)CC1
